Assays:
[1] = tested on: Hepatitis C virus; experiment: Tested for inhibition against Helicase activity of hepatitis C virus (HCV) in presence of ATP adjusted to 105 uM and 4.7 pM of DNA substrate; type: functional, Hepacivirus hominis
Procedure, shortened: (§1)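 Unwinding of a 32P 5'-end-labelled partial duplex (26-mer released strand on 40-mer template; DNA or RNA as per line, 4.7 pM nucleotide base), using purified NTPase/helicase (2 pmol WNV from infected Vero E6 medium; 0.5 pmol HCV or 4 pmol JEV NS3 domain, or 0.2 pmol Suv3(Δ1–159), E. coli-expressed). ATP was set at each enzyme's ATPase Km: WNV 9.5 μM, HCV 105 μM, JEV 235 μM, Suv3 4.2 μM. The reaction ran in pH 7.5 Tris with 2 mM MgCl2 for 30 min at 30 °C.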

[2] = tested on: Japanese encephalitis virus; experiment: Tested for inhibition against Helicase activity of Japanese encephalitis virus (JEV) in presence of ATP adjusted to 235 uM and 4.7 pM of DNA substrate; type: functional; procedure, shortened: as §1
[3] = Tested for inhibition against Helicase activity of human NTPase/Helicase Suv3 (delta1-159) in presence of ATP adjusted to 4.2 uM and 4.7 pM of DNA substrate; type: functional; procedure, shortened: as §1
[4] = tested on: West Nile virus; experiment: Tested for inhibition against Helicase activity of west nile virus (WNV) in presence of ATP adjusted to 9.5 uM and 4.7 pM of DNA substrate; type: functional; procedure, shortened: as §1
[5] = tested on: Hepatitis C virus; experiment: Tested for inhibition against Helicase activity of hepatitis C virus (HCV) in presence of ATP adjusted to 105 uM and 4.7 pM of RNA duplex substrate; type: functional, Hepacivirus hominis; procedure, shortened: as §1
[6] = tested on: Japanese encephalitis virus; experiment: Tested for inhibition against Helicase activity of Japanese encephalitis virus (JEV) in presence of ATP adjusted to 235 uM and 4.7 pM of RNA duplex substrate; type: functional; procedure, shortened: as §1
[7] = Tested for inhibition against Helicase activity of human NTPase/Helicase Suv3 (delta1-159) in presence of ATP adjusted to 4.2 uM and 4.7 pM of RNA duplex substrate; type: functional; procedure, shortened: as §1
[8] = tested on: West Nile virus; experiment: Tested for inhibition against Helicase activity of west nile virus (WNV) in presence of ATP adjusted to 9.5 uM and 4.7 pM of RNA duplex substrate; type: functional; procedure, shortened: as §1
[9] = tested on: Hepatitis C virus; experiment: Tested for activating effect of hepatitis C virus (HCV) in presence of ATP adjusted to 105 uM and 4.7 pM of DNA substrate; type: functional, Hepacivirus hominis; procedure, shortened: as §1
[10] = tested on: West Nile virus; experiment: Tested for activating effect of west nile virus (WNV) in presence of ATP adjusted to […] and 4.7 pM of DNA substrate; type: functional
[11] = tested on: Hepatitis C virus; experiment: Tested for inhibition against 1.05 nM ATPase activity of hepatitis C virus (HCV) in presence of ATP adjusted to 1*10e-5 of Km of enzyme; type: functional, Hepacivirus hominis
Procedure, shortened: (§2)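 ATPase assay measuring 33Pi released from [γ-33P]ATP. Enzymes were 2 pmol WNV, 0.5 pmol HCV, 4 pmol JEV or 0.2 pmol Suv3(Δ1–159). The reaction ran in pH 7.5 Tris with 2 mM MgCl2 and 0.1 mg/mL BSA for 30 min at 30 °C and was stopped with activated charcoal; supernatant was scintillation-counted.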

[12] = tested on: Hepatitis C virus; experiment: Tested for inhibition against 1.05 nM ATPase activity of hepatitis C virus (HCV) in presence of ATP adjusted to 1*10e-4 of Km of enzyme; type: functional, Hepacivirus hominis; procedure, shortened: as §2
[13] = tested on: Japanese encephalitis virus; experiment: Tested for inhibition against 2.35 nM ATPase activity of Japanese encephalitis virus (JEV) in presence of ATP adjusted to 1*10e-5 of Km of enzyme; type: functional; procedure, shortened: as §2
[14] = tested on: Japanese encephalitis virus; experiment: Tested for inhibition against […] ATPase activity of Japanese encephalitis virus (JEV) in presence of ATP adjusted to 1*10e-4 of Km of enzyme; type: functional; procedure, shortened: as §2
[15] = Tested for inhibition against 42 nM ATPase activity of human NTPase/Helicase Suv3 (delta1-159) in presence of ATP adjusted to 1*10e-5 of Km of enzyme; type: functional; procedure, shortened: as §2
[16] = Tested for inhibition against 42 pM ATPase activity of human NTPase/Helicase Suv3 (delta1-159) in presence of ATP adjusted to 1*10e-4 of Km of enzyme; type: functional; procedure, shortened: as §2
[17] = tested on: West Nile virus; experiment: Tested for inhibition against 95 pM ATPase activity of west nile virus (WNV) in presence of ATP adjusted to 1*10e-5 of Km of enzyme; type: functional; procedure, shortened: as §2
[18] = tested on: West Nile virus; experiment: Tested for inhibition against 95 pM ATPase activity of west nile virus (WNV) in presence of ATP adjusted to 1*10e-4 of Km of enzyme; type: functional; procedure, shortened: as §2
[19] = tested on: Hepatitis B virus; experiment: Tested for inhibition against […] in cultured human hepatoblastoma 2.2.15 cells; type: functional, organism-based; conditions: HepG2 2.2.15
[20] = tested on: Flavivirus; experiment: Tested for inhibition against Flaviviridae NTPase/helicase (NTPase/helicase Non structural protein 3); type: functional; conditions: Orthoflavivirus
[21] = Antimeasles activity determined; type: functional
[22] = tested on: Human rhinovirus sp.; experiment: Antirhino activity determined; type: functional, organism-based

Row | Compound | IC50 [1] | IC50 [2] | IC50 [3] | IC50 [4] | IC50 [5] | IC50 [6] | IC50 [7] | IC50 [8] | also measured
1 | CO[C@@H]1[C@H](O)[C@@H](CO)O[C@H]1n1cnc2c(=O)[nH][nH]c(=O)c21 | 450 µM | > 500 µM | > 500 µM | 30 µM | – | – | – | – | –
2 | NC1=NC(=O)C2C(N=CN2COCCO)C(=O)N1 (centres undefined) | > 500 µM | > 500 µM | – | > 500 µM | – | – | – | – | –
3 | NC1=NC(=O)C2C(N=CN2COCCOCc2ccccc2)C(=O)N1 (centres undefined) | 11 µM | 150 µM | 5 µM | 5.7 µM | 5.5 µM | > 500 µM | 6 µM | 3.3 µM | –
4 | O=C1NC2C(N=CN2Cc2ccccc2)C(=O)N(Cc2ccccc2)N1 (centres undefined) | > 500 µM | > 500 µM | > 500 µM | 3.5 µM | > 500 µM | > 500 µM | > 500 µM | > 500 µM | –
5 | NC1=NC(=O)C2C(N=CN2[C@H]2O[C@H](CO)[C@@H](O)[C@H]2O)C(=O)N1 (some centres undefined) | – | > 500 µM | > 500 µM | – | 12 µM | 4.5 µM | 3.5 µM | 220 µM | ED200 [9]: 150 µM; ED200 [10]: 60 µM
6 | Nc1nc(=O)c2c(ncn2[C@@H]2C[C@H](O)[C@@H](CO)O2)c(=O)[nH]1 | 7 µM | 13 µM | 28 µM | 25 µM | > 500 µM | 2 µM | 150 µM | 5.7 µM | –
7 | CO[C@@H]1[C@H](O)[C@@H](CO)O[C@H]1n1cnc2c(=O)[nH]c(N)nc(=O)c21 | – | > 500 µM | > 500 µM | > 500 µM | – | – | – | – | ED200 [9]: 350 µM
8 | NC1=NC(=O)C2N=CNC2C(=O)N1 (centres undefined) | > 500 µM | > 500 µM | – | > 500 µM | 200 µM | > 500 µM | 500 µM | 220 µM | –
9 | O=C1NC2N=CNC2C(=O)N(Cc2ccccc2)N1 (centres undefined) | > 500 µM | > 500 µM | > 500 µM | 1.3 µM | > 500 µM | > 500 µM | > 500 µM | > 500 µM | –
10 | NC1=NC(=O)C2C(N=CN2CCOCP(=O)(O)O)C(=O)N1 (centres undefined) | 200 µM | > 500 µM | > 500 µM | 500 µM | – | – | – | – | –
11 | O=C1NNC(=O)C2C(N=CN2C2O[C@H](COP(=O)(O)OP(=O)(O)OP(=O)(O)O)[C@@H](O)[C@H]2O)N1 (some centres undefined) | – | – | – | – | – | – | – | – | IC50 [11]: 1.5 µM; Ki [12]: 1.7 µM; IC50 [13]: 40 µM; Ki [14]: 15 µM; IC50 [15]: 125 µM; Ki [16]: 45 µM; IC50 [17]: 4 µM; Ki [18]: 2.9 µM
12 | N=C1N=C(N)N=C(N)C2N=CN(C3O[C@@H](COP(=O)(O)OP(=O)(O)OP(=O)(O)O)[C@H](O)[C@@H]3O)C12 (some centres undefined) | – | – | – | – | – | – | – | – | IC50 [11]: 0.55 µM; Ki [12]: 0.2 µM; IC50 [13]: 12 µM; Ki [14]: 3.5 µM; IC50 [15]: 40 µM; Ki [16]: 15 µM; IC50 [17]: 0.15 µM; Ki [18]: 0.38 µM
13 | N=C1N=C(N)N=C(N)C2N=CN(C3O[C@@H](CO)[C@H](O)[C@@H]3O)C12 (some centres undefined) | > 500 µM | > 500 µM | > 500 µM | > 500 µM | – | – | – | – | –
14 | NC1=NC(=O)C2C(N=CN2[C@@H]2O[C@H](CO)C(O)[C@H]2O)C(=O)N1 (single isomer, unassigned) | – | – | – | – | – | – | – | – | IC50 [19]: 0.13 µM; IC50 [20]: > 500 µM
15 | NC1=NC(=O)C2C(N=CN2[C@H]2CC(O)[C@@H](CO)O2)C(=O)N1 (single isomer, unassigned) | – | > 500 µM | > 500 µM | > 500 µM | – | – | – | – | ED200 [9]: 100 µM
16 | NC1=NC(=O)C2C(N=C(c3ccccc3)N2C2O[C@H](CO)C(O)[C@H]2O)C(=O)N1 (single isomer, unassigned) | – | – | – | – | – | – | – | – | IC50 [21]: 0.5 µM; IC50 [22]: 6.7 µM
17 | O=C1NNC(=O)C2C(N=CN2C2O[C@H](CO)C(O)[C@H]2O)N1 (single isomer, unassigned) | > 500 µM | > 500 µM | > 500 µM | > 500 µM | – | – | – | – | –

From ChEMBL document CHEMBL1145091, “Ring-expanded ("fat") nucleoside and nucleotide analogues exhibit potent in vitro activity against flaviviridae NTPases/helicases, including those of the West Nile virus, hepatitis C virus, and Japanese encephalitis virus” (J Med Chem, 2003)
